Values joined by “and” are separate entries in the source; they are usually repeats but may differ in a detail not shown here. Equal entries are not always repeated.
Test system: HEK-293T
Assay: Multiplex assay against HEK293T;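 on Population Tubulin-Different-Phenotype (%): share of the cells with healthy nuclei that show this phenotype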
Format: toxicity, cell-based
Settings: human
In short: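 Phenotypes for tubulin, mitochondrial mass and membrane permeability are expressed as per cents of healthy-nucleus cells. Cells were stained live at seeding with Hoechst33342, BioTracker Green Microtubule Cytoskeleton Dye, MitoTracker Red and Annexin V Alexa Fluor 680, then imaged after compound addition on a CQ1 microscope at 37°C and 5% CO2. Machine-learning gating in CellPathfinder separated Hoechst high-intensity objects from normal cells, divided normal cells by nuclear state (healthy, pyknosed, fragmented) and divided pyknosed cells into mitotic or apoptotic.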

[1] = 12 h, 10 µM, compound concentration 10 uM, replicate 1
[2] = 12 h, 10 µM, compound concentration 10 uM, replicate 2
[3] = 24 h, 10 µM, compound concentration 10 uM, replicate 1
[4] = 24 h, 10 µM, compound concentration 10 uM, replicate 2
[5] = 12 h, 1 µM, compound concentration 1 uM, replicate 1
[6] = 12 h, 1 µM, compound concentration 1 uM, replicate 2
[7] = 24 h, 1 µM, compound concentration 1 uM, replicate 1
[8] = 24 h, 1 µM, compound concentration 1 uM, replicate 2
[9] = 48 h, 1 µM, compound concentration 1 uM, replicate 1
[10] = 48 h, 1 µM, compound concentration 1 uM, replicate 2
[11] = 48 h, 10 µM, compound concentration 10 uM, replicate 1
[12] = 48 h, 10 µM, compound concentration 10 uM, replicate 2

Cn1cncc1[C@@](O)(COc1ccc(C#N)cc1-c1ccc(OC(F)(F)F)cc1)c1ccc(C#N)cc1 [A-108]
Population Apoptotic (%) [1]: 23% and 20%
Population Fragmented Nuclei (%) [1]: 11% and 16%
Population Healthy Nuclei (%) [1]: 51% and 64%
Population Hoechst High Intensity Objects (%) [1]: 11% and 14%
Population Mitochondria Different-Phenotype (%) [1]: 8% and 4%
Population Mitotic Cells (%) [1]: 76% and 79%
Population Normal (%) [1]: 88% and 85%
Population Pyknosed Nuclei (%) [1]: 36% and 18%
Total Cell Count [1]: 827 and 582
Population Apoptotic (%) [2]: 12% and 14%
Population Fragmented Nuclei (%) [2]: 3% and 9%
Population Healthy Nuclei (%) [2]: 77% and 85%
Population Hoechst High Intensity Objects (%) [2]: 4% and 2%
Population Mitochondria Different-Phenotype (%) [2]: 19% and 7%
Population Mitotic Cells (%) [2]: 87% and 85%
Population Normal (%) [2]: 95% and 97%
Total Cell Count [2]: 1209 and 1952
Population Apoptotic (%) [3]: 25% and 12%
Population Fragmented Nuclei (%) [3]: 10% and 12%
Population Healthy Nuclei (%) [3]: 60% and 78%
Population Hoechst High Intensity Objects (%) [3]: 10%
Population Mitochondria Different-Phenotype (%) [3]: 4%
Population Mitotic Cells (%) [3]: 75% and 87%
Population Normal (%) [3]: 89%
Total Cell Count [3]: 759 and 650
Population Apoptotic (%) [4]: 8% and 5%
Population Healthy Nuclei (%) [4]: 73% and 71%
Population Hoechst High Intensity Objects (%) [4]: 4% and 3%
Population Mitochondria Different-Phenotype (%) [4]: 9% and 2%
Population Mitotic Cells (%) [4]: 91% and 95%
Population Normal (%) [4]: 95% and 96%
Population Tubulin-Different-Phenotype (%) [4]: 97%
Total Cell Count [4]: 1251 and 3226

CN(C)CC#Cc1ccc(OCCCc2sc(N3CCc4cccc(C(=O)Nc5nc6ccccc6s5)c4C3)nc2C(=O)O)c(F)c1 [A-1155463]
Population Apoptotic (%) [5]: 33%
Population Fragmented Nuclei (%) [5]: 12%
Population Healthy Nuclei (%) [5]: 42%
Population Hoechst High Intensity Objects (%) [5]: 11%
Population Membrane Permeable-Phenotype (%) [5]: 2%
Population Mitochondria Different-Phenotype (%) [5]: 68%
Population Mitotic Cells (%) [5]: 66%
Population Normal (%) [5]: 88%
Population Pyknosed Nuclei (%) [5]: 45%
Population Tubulin-Different-Phenotype (%) [5]: 40%
Total Cell Count [5]: 278
Population Apoptotic (%) [6]: 15%
Population Fragmented Nuclei (%) [6]: 4%
Population Healthy Nuclei (%) [6]: 44%
Population Hoechst High Intensity Objects (%) [6]: 3%
Population Membrane Permeable-Phenotype (%) [6]: 6%
Population Mitochondria Different-Phenotype (%) [6]: 17%
Population Mitotic Cells (%) [6]: 84%
Population Normal (%) [6]: 96%
Population Pyknosed Nuclei (%) [6]: 50%
Population Tubulin-Different-Phenotype (%) [6]: 17%
Total Cell Count [6]: 177
Population Apoptotic (%) [1]: 40%
Population Fragmented Nuclei (%) [1]: 8%
Population Healthy Nuclei (%) [1]: 41%
Population Hoechst High Intensity Objects (%) [1]: 10%
Population Membrane Permeable-Phenotype (%) [1]: 13%
Population Mitochondria Different-Phenotype (%) [1]: 63%
Population Mitotic Cells (%) [1]: 59%
Population Normal (%) [1]: 89%
Population Pyknosed Nuclei (%) [1]: 49%
Population Tubulin-Different-Phenotype (%) [1]: 64%
Total Cell Count [1]: 288
Population Apoptotic (%) [2]: 18%
Population Fragmented Nuclei (%) [2]: 20%
Population Healthy Nuclei (%) [2]: 39%
Population Hoechst High Intensity Objects (%) [2]: 7%
Population Membrane Permeable-Phenotype (%) [2]: 10%
Population Mitochondria Different-Phenotype (%) [2]: 17%
Population Mitotic Cells (%) [2]: 81%
Population Normal (%) [2]: 92%
Population Pyknosed Nuclei (%) [2]: 39%
Population Tubulin-Different-Phenotype (%) [2]: 26%
Total Cell Count [2]: 263
Population Apoptotic (%) [7]: 48%
Population Fragmented Nuclei (%) [7]: 11%
Population Healthy Nuclei (%) [7]: 38%
Population Hoechst High Intensity Objects (%) [7]: 14%
Population Membrane Permeable-Phenotype (%) [7]: 4%
Population Mitochondria Different-Phenotype (%) [7]: 54%
Population Mitotic Cells (%) [7]: 51%
Population Normal (%) [7]: 85%
Population Pyknosed Nuclei (%) [7]: 50%
Population Tubulin-Different-Phenotype (%) [7]: 37%
Total Cell Count [7]: 286
Population Apoptotic (%) [8]: 10%
Population Fragmented Nuclei (%) [8]: 4%
Population Healthy Nuclei (%) [8]: 56%
Population Hoechst High Intensity Objects (%) [8]: 2%
Population Membrane Permeable-Phenotype (%) [8]: 17%
Population Mitochondria Different-Phenotype (%) [8]: 7%
Population Mitotic Cells (%) [8]: 89%
Population Normal (%) [8]: 97%
Population Pyknosed Nuclei (%) [8]: 39%
Population Tubulin-Different-Phenotype (%) [8]: 24%
Total Cell Count [8]: 220
Population Apoptotic (%) [3]: 42%
Population Fragmented Nuclei (%) [3]: 12%
Population Healthy Nuclei (%) [3]: 43%
Population Hoechst High Intensity Objects (%) [3]: 10%
Population Membrane Permeable-Phenotype (%) [3]: 14%
Population Mitochondria Different-Phenotype (%) [3]: 35%
Population Mitotic Cells (%) [3]: 57%
Population Normal (%) [3]: 89%
Population Pyknosed Nuclei (%) [3]: 44%
Population Tubulin-Different-Phenotype (%) [3]: 54%
Total Cell Count [3]: 298
Population Apoptotic (%) [4]: 24%
Population Fragmented Nuclei (%) [4]: 19%
Population Healthy Nuclei (%) [4]: 52%
Population Hoechst High Intensity Objects (%) [4]: 3%
Population Membrane Permeable-Phenotype (%) [4]: 20%
Population Mitochondria Different-Phenotype (%) [4]: 13%
Population Mitotic Cells (%) [4]: 75%
Population Normal (%) [4]: 96%
Population Pyknosed Nuclei (%) [4]: 28%
Population Tubulin-Different-Phenotype (%) [4]: 48%
Total Cell Count [4]: 287
Population Apoptotic (%) [9]: 33%
Population Fragmented Nuclei (%) [9]: 16%
Population Healthy Nuclei (%) [9]: 35%
Population Hoechst High Intensity Objects (%) [9]: 17%
Population Membrane Permeable-Phenotype (%) [9]: 9%
Population Mitochondria Different-Phenotype (%) [9]: 30%
Population Mitotic Cells (%) [9]: 66%
Population Normal (%) [9]: 82%
Population Pyknosed Nuclei (%) [9]: 48%
Population Tubulin-Different-Phenotype (%) [9]: 37%
Total Cell Count [9]: 322
Population Apoptotic (%) [10]: 5%
Population Fragmented Nuclei (%) [10]: 7%
Population Healthy Nuclei (%) [10]: 78%
Population Hoechst High Intensity Objects (%) [10]: 4%
Population Membrane Permeable-Phenotype (%) [10]: 19%
Population Mitochondria Different-Phenotype (%) [10]: 4%
Population Mitotic Cells (%) [10]: 94%
Population Normal (%) [10]: 95%
Population Pyknosed Nuclei (%) [10]: 13%
Population Tubulin-Different-Phenotype (%) [10]: 26%
Total Cell Count [10]: 397
Population Apoptotic (%) [11]: 40%
Population Fragmented Nuclei (%) [11]: 15%
Population Healthy Nuclei (%) [11]: 56%
Population Hoechst High Intensity Objects (%) [11]: 11%
Population Membrane Permeable-Phenotype (%) [11]: 30%
Population Mitochondria Different-Phenotype (%) [11]: 13%
Population Mitotic Cells (%) [11]: 59%
Population Normal (%) [11]: 88%
Population Pyknosed Nuclei (%) [11]: 28%
Population Tubulin-Different-Phenotype (%) [11]: 52%
Total Cell Count [11]: 390
Population Apoptotic (%) [12]: 8%
Population Healthy Nuclei (%) [12]: 65%
Population Hoechst High Intensity Objects (%) [12]: 3%
Population Membrane Permeable-Phenotype (%) [12]: 43%
Population Mitochondria Different-Phenotype (%) [12]: 2%
Population Mitotic Cells (%) [12]: 91%
Population Normal (%) [12]: 96%
Population Pyknosed Nuclei (%) [12]: 19%
Population Tubulin-Different-Phenotype (%) [12]: 48%
Total Cell Count [12]: 365

Source: ChEMBL document CHEMBL4689842, “EUbOPEN Chemogenomics Library wave 1” (2021)
